The target of test [1] is T1, Fe(3+)-Zn(2+) purple acid phosphatase (Phaseolus vulgaris, UniProt P80366).
T1 sequence (P80366 whole entry): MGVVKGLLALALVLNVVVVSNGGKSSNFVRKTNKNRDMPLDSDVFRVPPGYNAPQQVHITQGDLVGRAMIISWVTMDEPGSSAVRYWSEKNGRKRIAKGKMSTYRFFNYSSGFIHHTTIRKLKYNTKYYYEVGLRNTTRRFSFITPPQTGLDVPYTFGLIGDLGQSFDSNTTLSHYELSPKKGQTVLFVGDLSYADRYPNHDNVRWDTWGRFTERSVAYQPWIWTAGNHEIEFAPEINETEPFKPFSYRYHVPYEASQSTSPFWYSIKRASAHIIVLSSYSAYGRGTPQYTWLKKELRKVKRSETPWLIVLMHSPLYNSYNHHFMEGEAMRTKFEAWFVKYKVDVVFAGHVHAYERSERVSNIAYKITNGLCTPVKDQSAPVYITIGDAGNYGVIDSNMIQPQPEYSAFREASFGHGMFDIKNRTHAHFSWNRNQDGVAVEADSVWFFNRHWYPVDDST
The test is described as follows: Competitive inhibition of red kidney bean purple acid phosphatase Fe(3)Fe(2) state assessed as enzyme-inhibitor complex using pNPP as substrate by UV/Vis spectrophotometric method. The method in brief: (§1)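 Pig PAP was from sow uterine fluid and pre-reduced to Fe(III)Fe(II) with 0.77 mM β-mercaptoethanol (10 min, 37 °C); rkbPAP was purified from red kidney beans. Assays ran at 25 °C, pH 4.9 (0.1 M acetate, 25% DMSO) with 12 nM enzyme, pNPP 1–12.5 mM and inhibitor 50–300 μM. p-Nitrophenol was read at 405 nm. Kic and Kiuc came from non-linear fit to the general inhibition equation.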

For test [2], the target named is T2, Tartrate-resistant acid phosphatase type 5 (Sus scrofa, UniProt P09889).
T2 sequence (P09889 whole entry): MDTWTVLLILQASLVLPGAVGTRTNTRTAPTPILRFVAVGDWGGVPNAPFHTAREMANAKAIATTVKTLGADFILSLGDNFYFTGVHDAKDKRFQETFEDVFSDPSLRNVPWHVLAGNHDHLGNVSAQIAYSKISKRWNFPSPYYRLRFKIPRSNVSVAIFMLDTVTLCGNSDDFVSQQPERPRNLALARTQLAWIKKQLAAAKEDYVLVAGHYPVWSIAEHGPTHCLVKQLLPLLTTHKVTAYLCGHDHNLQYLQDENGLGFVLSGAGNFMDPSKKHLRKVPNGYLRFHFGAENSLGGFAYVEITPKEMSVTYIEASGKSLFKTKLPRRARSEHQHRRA
Description: Competitive inhibition of pig purple acid phosphatase Fe(3)Fe(2) state assessed as enzyme-inhibitor complex using pNPP as substrate by UV/Vis spectrophotometric method. Summed up:
as §1

As for `COc1ccc(-c2nc(C(=O)O)cs2)cc1`, the Ki in test [1] was 400 µM; in test [2], 120 µM.

`Cc1ccc(-c2nc(C(=O)O)cs2)cc1`: the Ki in test [1] was 340 µM; in test [2], 42 µM.

As to `O=C(O)c1csc(-c2cccc3ccccc23)n1`, the Ki worked out at 185 µM in test [1] and 33 µM in test [2].

On to `O=C(O)c1csc(-c2ccccc2Cl)n1`, for which the values for the inhibition constant (Ki) in test [1] and in test [2] were 920 µM and 630 µM, respectively.

Take `O=C(O)c1csc(-c2ccc(Cl)cc2)n1`: the Ki turned out to be 530 µM in test [1] and 49 µM in test [2].

As to `O=C(O)c1csc(-c2ccccc2)n1`, the Ki in test [2] came out at 190 µM.
